According to ChEMBL document CHEMBL2375298, “Isolation, structure determination, and anti-HIV evaluation of tigliane-type diterpenes and biflavonoid from Stellera chamaejasme” (J Nat Prod, 2013):
Active and inactive are the calls of the source. The rule behind the calls is not given here.

Experiments:
MT4 = assay: Cytotoxicity against human MT4 cells by CellTitre-Glo luminescent assay; format: cell-based
[1] = tested on: Human immunodeficiency virus 1; assay: Antiviral activity against HIV-1 NL4-3 infected in human MT4 cells assessed as inhibition of viral replication after 4 days by ELISA; format: functional
Summary of the method: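 MT4 cells infected with HIV-1 NL4-3 at MOI 0.001 in presence of graded compound concentrations; fresh medium with compound added 48 h post-infection to sustain growth. Replication measured by p24 ELISA on day 4 post-infection. EC90 (concentration inhibiting replication by 90%) calculated from dose-response.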

[2] = Human immunodeficiency virus 1, NL4-3, MT4, 96 h

SMILES | IC50 (MT4) [µM] | EC90 [1] | EC90 [1, 2] [µM]
COc1cc(/C=C/C(=O)OCCCCCCCCCCCCCCCCCCCCCC(=O)OCC(O)CO)ccc1O (configuration not stated) | 16.2 |  | 
COc1ccc([C@@H]2Oc3cc(O)cc(O)c3C(=O)[C@@H]2[C@H]2C(=O)c3c(O)cc(O)cc3O[C@H]2c2ccc(OC)cc2)cc1 |  | inactive | 
CCCCCCCC(=O)O[C@@]12[C@H](OC(=O)c3ccccc3)[C@@H](C)[C@]3(O)[C@@H]4C=C(C)C(=O)[C@@]4(O)[C@H](O)C(CO)=C[C@H]3[C@@H]1C2(C)C | 17.2 |  | 0.0038
O=C(/C=C/CCc1ccccc1)c1ccccc1 |  | inactive | 
C=C(C)[C@@]12C[C@@H](COC(=O)c3ccccc3)[C@@]34OC5(O[C@@H]1[C@@H]3[C@@H]1O[C@]1(CO)[C@@H](O)[C@@]1(O)[C@H]4[C@H]([C@H](C)[C@@H]1OC(=O)c1ccccc1)[C@H](C)CCCCCC[C@H]5O)O2 [GNIDIMACRIN] | 4.3 |  | 0.0004
CCCCCCCC(=O)O[C@@]12[C@H](OC(=O)c3ccccc3)[C@@H](C)[C@@]3(O)[C@H]([C@@H]1C2(C)C)[C@@H](OO)C(CO)=C[C@]1(O)C(=O)C(C)=C[C@@H]31 | 15.8 |  | 1.52
COc1ccc([C@@H]2Oc3cc(O)cc(O)c3C(=O)[C@@H]2[C@H]2C(=O)c3c(O)cc(OC)cc3O[C@H]2c2ccc(OC)cc2)cc1 |  | inactive | 
CCCCC/C=C\CCC(=O)O[C@@]12[C@H](OC(=O)c3ccccc3)[C@@H](C)[C@@]3(O)[C@@H](C=C(CO)C[C@]4(O)C(=O)C(C)=C[C@@H]34)[C@@H]1C2(C)C | 4.7 |  | 0.00066
COc1ccc([C@@H]2Oc3cc(OC)cc(O)c3C(=O)[C@H]2[C@@H]2C(=O)c3c(O)cc(O)cc3O[C@H]2c2ccc(O)cc2)cc1 | 17.5 |  | 4.21
C=C(C)[C@]12C[C@@H](COC(C)=O)[C@@]34O[C@]5(O[C@@H]1[C@@H]3[C@@H]1O[C@]1(CO)[C@@H](O)[C@@]1(O)[C@H]4[C@H]([C@H](C)[C@@H]1OC(=O)c1ccccc1)[C@H](C)CCCCCC[C@H]5O)O2 | 4.3 |  | 0.0004
CC/C=C\C/C=C\CCC(=O)O[C@@]12[C@H](OC(=O)c3ccccc3)[C@@H](C)[C@@]3(O)[C@@H](C=C(CO)C[C@]4(O)C(=O)C(C)=C[C@@H]34)[C@@H]1C2(C)C | 7.8 |  | 0.0068
CCCCCCCCCC(=O)O[C@@]12[C@H](OC(=O)c3ccccc3)[C@@H](C)[C@@]3(O)[C@@H](C=C(CO)C[C@]4(O)C(=O)C(C)=C[C@@H]34)[C@@H]1C2(C)C [STELLERARIN] | 5.1 |  | 0.0005
CCCCCCCCCC(=O)O[C@@]12[C@H](OC(=O)c3ccccc3)[C@@H](C)[C@@]3(O)[C@H]([C@@H]1C2(C)C)[C@@H](OO)C(CO)=C[C@]1(O)C(=O)C(C)=C[C@@H]31 | 3.5 |  | 0.49
